Measured values: ChEMBL document CHEMBL1155362, “Synthesis, characterization and derivatization of some novel types of mono- and bis-imidazolidineiminothiones and imidazolidineiminodithiones with antitumor, antiviral, antibacterial and antifungal activities--part I” (Eur J Med Chem, 2009)
In brackets after ≈: the same amount, converted by molar mass. Activity calls are given as the source filed them. The rule behind the calls is not given here.

Experiments:
[1] = test system: Candida albicans; experiment: Antifungal activity against Candida albicans IMRU 3669 by macrotube dilution assay; assay type: functional
Outline: (§1)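 Macrotube twofold dilution per NCCLS/CLSI guidelines for fungi; 2 mg compound in 2.0 mL DMF, serially diluted across 14 tubes of Czapek's Dox medium, with a control tube; inoculum added to halve the concentration; 30 °C for 72 h; MIC is the lowest concentration without visible growth.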

[2] = test system: Bacillus subtilis; experiment: Antimicrobial activity against Bacillus subtilis NCTC 1040 by macrotube dilution assay; assay type: functional
[3] = test system: Pseudomonas aeruginosa; experiment: Antibacterial activity against Pseudomonas aeruginosa NCIB 9016 at 2.5 mg/ml by agar disk diffusion assay; assay type: functional; details: for zone of inhibition at 2500 µg/mL: Pseudomonas aeruginosa, NCIB 9016, read-out: DIZ
[4] = test system: Staphylococcus aureus; experiment: Antimicrobial activity against Staphylococcus aureus NCTC 7447 by macrotube dilution assay; assay type: functional
[5] = test system: Candida albicans; experiment: Antifungal activity against Candida albicans IMRU 3669 at 5 mg/ml by agar disk diffusion assay; assay type: functional; details: for zone of inhibition at 5000 µg/mL: Candida albicans, IMRU 3669, read-out: DIZ
Outline: (§2)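 Fungi maintained on Czapek's Dox agar; agar well diffusion with 1 cm wells and […] of each concentration (1, 2.5, 5 mg/mL) in DMF; inhibition zone diameter measured.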

[6] = test system: Bacillus subtilis; experiment: Antibacterial activity against Bacillus subtilis NCIB 3610 at 2.5 mg/ml by agar disk diffusion assay; assay type: functional; details: for zone of inhibition at 2500 µg/mL: Bacillus subtilis, NCIB 3610, read-out: DIZ
[7] = test system: Bacillus subtilis; experiment: Antibacterial activity against Bacillus subtilis NCIB 3610 at 5 mg/ml by agar disk diffusion assay; assay type: functional; details: for zone of inhibition at 5000 µg/mL: Bacillus subtilis, NCIB 3610, read-out: DIZ
[8] = test system: Pseudomonas aeruginosa; experiment: Antibacterial activity against Pseudomonas aeruginosa NCIB 9016 at 1 mg/ml by agar disk diffusion assay; assay type: functional; details: for zone of inhibition at 1000 µg/mL: Pseudomonas aeruginosa, NCIB 9016, read-out: DIZ
[9] = test system: Pseudomonas aeruginosa; experiment: Antibacterial activity against Pseudomonas aeruginosa NCIB 9016 at 5 mg/ml by agar disk diffusion assay; assay type: functional; details: for zone of inhibition at 5000 µg/mL: Pseudomonas aeruginosa, NCIB 9016, read-out: DIZ
[10] = test system: Bacillus subtilis; experiment: Antibacterial activity against Bacillus subtilis NCIB 3610 at 1 mg/ml by agar disk diffusion assay; assay type: functional; details: for zone of inhibition at 1000 µg/mL: Bacillus subtilis, NCIB 3610, read-out: DIZ
[11] = test system: Candida albicans; experiment: Antifungal activity against Candida albicans IMRU 3669 at 1 mg/ml by agar disk diffusion assay; assay type: functional; details: read-out: DIZ; outline: as §2
[12] = test system: Salmonella typhi; experiment: Antimicrobial activity against Salmonella typhi NCIMB 9331 by macrotube dilution assay; assay type: functional, Salmonella enterica subsp. enterica serovar Typhi; details: Salmonella enterica
[13] = test system: Aspergillus niger; experiment: Antifungal activity against Aspergillus niger Ferm-BAM C-21 by macrotube dilution assay; assay type: functional; outline: as §1
[14] = test system: Klebsiella pneumoniae; experiment: Antimicrobial activity against Klebsiella pneumoniae NCIMB 9111 by macrotube dilution assay; assay type: functional
[15] = test system: HepG2; experiment: Cytotoxicity against human HepG2 cells assessed as surviving fraction after 48 hrs by SRB assay; assay type: functional, cell-based; details: Homo sapiens, HepG2, 48 h; read-out: IC50
Outline: (§3)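 Cells seeded at 10⁴ cells/well and left 24 h to attach, then exposed to […] in triplicate wells per dose. Incubation 48 h, 37 °C, 5% CO₂. Cells fixed and stained with sulforhodamine B, excess dye removed with acetic acid, bound dye taken up in Tris EDTA and read on an ELISA reader. Surviving fraction plotted against concentration.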

[16] = Antitumor activity against mouse EAC cells assessed as inhibition of cell viability at 25 ug/ml after 2 hrs by trypan blue exclusion assay; assay type: functional; details: Ehrlich
Outline: (§4)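 EAC cells aspirated from ascitic fluid of inoculated mice and diluted in saline; 0.1 mL cell suspension, 0.8 mL RPMI 1640 and 0.1 mL compound (25, 50 or 100) incubated 2 h at 37 °C; non-viable cells counted by trypan blue exclusion; % non-viable = dead/total × 100.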

[17] = test system: HCT-116; experiment: Cytotoxicity against human HCT116 cells assessed as surviving fraction after 48 hrs by SRB assay; assay type: functional, cell-based; details: hct-116; outline: as §3
[18] = Antitumor activity against mouse EAC cells assessed as inhibition of cell viability at 100 ug/ml after 2 hrs by trypan blue exclusion assay; assay type: functional; details: Ehrlich; outline: as §4
[19] = test system: MCF7; experiment: Cytotoxicity against human MCF7 cells assessed as surviving fraction after 48 hrs by SRB assay; assay type: functional, cell-based; details: mcf7; outline: as §3
[20] = test system: U-251; experiment: Cytotoxicity against human U251 cells assessed as surviving fraction after 48 hrs by SRB assay; assay type: functional, cell-based; details: u-251; outline: as §3
[21] = test system: HeLa; experiment: Cytotoxicity against human HeLa cells assessed as surviving fraction after 48 hrs by SRB assay; assay type: functional, cell-based; outline: as §3
[22] = Antitumor activity against mouse EAC cells assessed as inhibition of cell viability at 50 ug/ml after 2 hrs by trypan blue exclusion assay; assay type: functional; details: Ehrlich; outline: as §4
[23] = test system: Hepatovirus A; experiment: Antiviral activity against Hepatitis A virus infected african green monkey Vero cells at 10^-4 dilution of 5 mg/ml by plaque formation assay; assay type: functional
Outline: (§5)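 Compound dilutions prepared from a 5 mg/mL DMSO stock, using the maximum non-toxic dilution for Vero cells over 3 days; 0.1 mL virus (10³) mixed with 0.1 mL compound for 1 h at room temperature; mixture inoculated onto washed Vero monolayers in 12-well plates and adsorbed at 37 °C; 2× MEM/agarose overlay applied; read-out % reduction in plaque count versus untreated virus control.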

[24] = test system: Coxsackievirus B4; experiment: Antiviral activity against Coxsackievirus B4 infected african green monkey Vero cells at 10^-4 dilution of 5 mg/ml by plaque formation assay; assay type: functional, organism-based; outline: as §5
[25] = test system: Escherichia coli; experiment: Antibacterial activity against Escherichia coli NCTC 10416 at 5 mg/ml by agar disk diffusion assay; assay type: functional; details: read-out: DIZ
[26] = test system: Salmonella typhi; experiment: Antibacterial activity against Salmonella typhi NCIMB 9331 at 5 mg/ml by agar disk diffusion assay; assay type: functional, Salmonella enterica subsp. enterica serovar Typhi; details: Salmonella enterica, read-out: DIZ
[27] = test system: Human alphaherpesvirus 1; experiment: Antiviral activity against HSV1 infected african green monkey Vero cells at 10^-4 dilution of 5 mg/ml by plaque formation assay; assay type: functional; outline: as §5
[28] = test system: Bacillus subtilis; experiment: Antibacterial activity against Bacillus subtilis NCTC 1040 at 5 mg/ml by agar disk diffusion assay; assay type: functional; details: read-out: DIZ
[29] = test system: Staphylococcus aureus; experiment: Antibacterial activity against Staphylococcus aureus NCTC 7447 at 5 mg/ml by agar disk diffusion assay; assay type: functional; details: read-out: DIZ
[30] = test system: Aspergillus niger; experiment: Antifungal activity against Aspergillus niger IMI 31726 at 5 mg/ml by agar disk diffusion assay; assay type: functional; details: read-out: DIZ
[31] = test system: Aspergillus niger; experiment: Antifungal activity against Aspergillus niger Ferm-BAM C-21 at 5 mg/ml by agar disk diffusion assay; assay type: functional; details: read-out: DIZ; outline: as §2
[32] = test system: Aspergillus niger; experiment: Antifungal activity against Aspergillus niger Ferm-BAM C-21 at 1 mg/ml by agar disk diffusion assay; assay type: functional; details: read-out: DIZ; outline: as §2
[33] = test system: Candida albicans; experiment: Antifungal activity against Candida albicans IMRU 3669 at 2.5 mg/ml by agar disk diffusion assay; assay type: functional; details: read-out: DIZ; outline: as §2
[34] = test system: Aspergillus niger; experiment: Antifungal activity against Aspergillus niger Ferm-BAM C-21 at 2.5 mg/ml by agar disk diffusion assay; assay type: functional; details: read-out: DIZ; outline: as §2

Row | SMILES | zone of inhibition at 2500 µg/mL [3] [mm] | zone of inhibition at 5000 µg/mL [5] [mm] | zone of inhibition at 2500 µg/mL [6] [mm] | zone of inhibition at 5000 µg/mL [7] [mm] | zone of inhibition at 1000 µg/mL [8] [mm] | zone of inhibition at 5000 µg/mL [9] [mm] | zone of inhibition at 1000 µg/mL [10] [mm] | Activity [23] | Activity [24] | zone of inhibition at 5000 µg/mL [25] [mm] | zone of inhibition at 5000 µg/mL [26] [mm] | Activity [27] | zone of inhibition at 5000 µg/mL [28] [mm] | zone of inhibition at 2500 µg/mL [33] [mm] | further results
1 | O=C1N(c2ccc(Cl)cc2)CC(=S)N1c1ccc(Cl)c(Cl)c1 | 32 | 32 | 20 | 20 | 29 | 37 | 19 |  |  |  |  |  |  |  | MIC [1]: 0.97 µg/mL (≈ 2.61 µM); MIC [2]: 1.95 µg/mL (≈ 5.25 µM); MIC [4]: 15.6 µg/mL (≈ 42 µM); zone of inhibition at 1000 µg/mL [11]: 25 mm; MIC [12]: 0.49 µg/mL (≈ 1.32 µM); MIC [13]: 31.3 µg/mL (≈ 84.2 µM); MIC [14]: 3.9 µg/mL (≈ 10.5 µM)
2 | Cc1ccc(-n2c(=O)n(-c3ccc(Cl)cc3)c3nc4cc(C)ccc4nc32)cc1 |  |  |  |  |  |  |  |  |  |  |  |  |  |  | IC50 [15]: 4.43 µg/mL (≈ 11.1 µM); inhibition at 25 µg/mL [16]: 35%; IC50 [17]: Not Active; inhibition at 100 µg/mL [18]: 90%; IC50 [19]: Not Active; IC50 [20]: Not Active; IC50 ([21]; Homo sapiens, HeLa, 48 h, read-out: IC50): 8.32 µg/mL (≈ 20.8 µM); inhibition at 50 µg/mL [22]: 60%
3 | N=C1C(=S)N(c2ccc(Br)cc2)C(=O)N1c1ccc2c(c1)Cc1ccccc1-2 |  | 13 |  |  |  |  |  | inactive | inactive | 14 | 16 | inactive | 13 |  | 
4 | N=C1C(=S)N(c2ccc(I)cc2)C(=O)N1c1cc(Cl)c(Cl)cc1Cl |  | 17 |  |  |  |  |  | 40% | inactive | 16.5 | 17 | inactive | 17 |  | zone of inhibition at 5000 µg/mL [29]: 18 mm; zone of inhibition at 5000 µg/mL [30]: 20 mm
5 | N#CC(=S)Nc1ccc(Cl)c(Cl)c1 |  | 44 |  |  |  |  |  |  |  |  |  |  |  | 40 | MIC [1]: 0.97 µg/mL (≈ 4.2 µM); MIC [2]: 0.97 µg/mL (≈ 4.2 µM); diameter of the inhibition zone (DIZ) [3]: 37 mm; MIC [4]: 3.9 µg/mL (≈ 16.9 µM); diameter of the inhibition zone (DIZ) [6]: 41 mm; zone of inhibition at 5000 µg/mL [31]: 56 mm; diameter of the inhibition zone (DIZ) [7]: 43 mm; zone of inhibition at 1000 µg/mL [32]: 29 mm; diameter of the inhibition zone (DIZ) [8]: 35 mm; diameter of the inhibition zone (DIZ) [9]: 38 mm; diameter of the inhibition zone (DIZ) [10]: 40 mm; zone of inhibition at 1000 µg/mL [11]: 37 mm; MIC [12]: 0.24 µg/mL (≈ 1.04 µM); MIC [13]: 15.6 µg/mL (≈ 67.5 µM); MIC [14]: 1.95 µg/mL (≈ 8.44 µM); zone of inhibition at 2500 µg/mL [34]: 45 mm
6 | NNc1nnc2c(n1)n(-c1ccc(Cl)cc1)c(=O)n2-c1ccc(Cl)cc1 |  |  |  |  |  |  |  |  |  |  |  |  |  |  | IC50 [15]: 1.54 µg/mL (≈ 3.97 µM); inhibition at 25 µg/mL [16]: 95%; IC50 [17]: Not Active; inhibition at 100 µg/mL [18]: 100%; IC50 [19]: Not Active; IC50 ([21]; hela): Not Active; inhibition at 50 µg/mL [22]: 100%
7 | N=C1C(=S)N(c2ccc(Cl)c(Cl)c2)C(=O)N1c1ccc(Cl)cc1 | 16 | 17 | 13 | 14 | 15 | 18 | 13 | inactive | inactive | 19 | 17 | inactive | 16 | 13 | diameter of the inhibition zone (DIZ) [5]: 14 mm; zone of inhibition at 5000 µg/mL [31]: 17 mm; zone of inhibition at 5000 µg/mL [29]: 16 mm; zone of inhibition at 5000 µg/mL [30]: 21 mm; zone of inhibition at 2500 µg/mL [34]: 15 mm
8 | N=C1C(=S)N(c2ccc(Cl)c(Cl)c2)C(=O)N1c1ccc(Oc2ccc(N3C(=N)C(=S)N(c4ccc(Cl)c(Cl)c4)C3=O)cc2)cc1 | 18 | 18 | 19 | 20 | 15 | 20 | 15 |  |  |  |  |  |  | 17 | 
